Screening data: PubChem, Sanford-Burnham Center for Chemical Genomics
UPR XBP1 act: adaptive UPR (XBP1) activation | CHO-XBP1 luciferase reporter, IRE1-XBP1 UPR activation, luminescence; percent of tunicamycin response, DMSO as zero | activation, % at 20 µM | 0.33% of 330,000 active;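 active = versus positive control, 20 µM dose yields 30% or more activation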
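Material – CHO cell line with stable XBP1 luciferase reporter · Buffer or medium – F12 plus 10% FBS · Compound – single point, 20 µM final compound, 1% DMSO · Schedule – 16-18 h cell attachment at 37 °C, then 6 h compound exposure · Signal – Steady-Glo luminescence read · Benchmarks – high control tunicamycin 10 µg/mL final, low control DMSO vehicle only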
tim23-1 inh: tim23-1 yeast growth inhibition | S. cerevisiae tim23-1 growth, BacTiter-Glo luminescence, 24 h | inhibition, % at 20 µM | 1.3% of 330,000 active | AID 463212;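 active = growth inhibition of the mutant yeast at or above 50%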;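 note: temperature-sensitive mutant grown at 25 °C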
tim10-1 inh: tim10-1 yeast growth inhibition; S. cerevisiae tim10-1 ts strain growth, BacTiter-Glo, 24 h; inhibition, % at 20 µM; 2.2% of 330,000 active; AID 463190;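 active = inhibition of at least 40%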;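 note: mutant grown at 25 °C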
CHOP UPR activ: apoptotic UPR (CHOP) activation | CHO-CHOP luciferase reporter, luminescence; percent of tunicamycin response over DMSO baseline | activation, % at 10 µM | 0.34% of 330,000 active;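 active = at 10 µM dose, activation of 40% or more, normalized to positive control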
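Assay system: CHO-CHOP cells, stable luciferase reporter of PERK-eIF2a-CHOP signalling / Buffer or medium: F12 plus 10% serum / Compound dosing: one dose, 10 µM in 0.5% DMSO / Times: 6 h compound treatment, 37 °C / Technique: luciferase luminescence / Read-out: % reporter activation, DMSO baseline versus tunicamycin full activation / Benchmarks: tunicamycin and DMSO controls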
TIM10 inh: TIM10 yeast growth inhibition; AID 463195; S. cerevisiae TIM10 strain growth, BacTiter-Glo luminescence, 24 h; 1.4% of 330,000 active; inhibition, % at 10 µM;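 active = inhibition of 40% or more at the single tested concentration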;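 note: wild-type TIM10 isogenic control strain grown at permissive 25 °C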
tim10-1 conf: confirmation of tim10-1 mutant yeast growth inhibitors | shares compounds with tim10-1 inh | S. cerevisiae tim10-1 ts strain growth, BacTiter-Glo, 24 h | inhibition, % at 20 µM | 56% of 7,400 active;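 active = inhibition of yeast growth at or above a set limit in either of two repeat tests at 20 µM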;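 note: tim10-1 mutant grown at permissive 25 °C to find synthetic lethal compounds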
Hits are given with their value; i = inactive; nt = no result given. The list is not random: actives were taken first. Their share in the collection is about 3.9%.

SMILES	UPR XBP1 act	tim23-1 inh	tim10-1 inh	CHOP UPR activ	TIM10 inh	tim10-1 conf
O=C(/C=C/c1ccc(OC2CSC2)cc1)c1ccccc1	i	i	43.5	i	i	33.3
N/C(=N\OC(=O)CCCc1ccccc1)c1cccc([N+](=O)[O-])c1	i	i	46	i	i	42
CC(C)(C)c1csc(NC(=O)c2c(F)c(F)c(F)c(F)c2F)n1	i	i	40.7	i	i	i
Cc1cc(=O)oc2cc(OC(=O)CCCCCN3C(=O)c4ccccc4C3=O)ccc12	i	i	49	i	i	43
O=C(Nc1nccs1)c1cc2c(s1)-c1ccccc1OC2	i	i	59	i	i	i
CCn1cnc2cc(NC(=O)c3cccs3)ccc21	i	i	i	i	i	nt
O=S(=O)(Nc1cccc2[nH]ncc12)c1cccs1	i	i	i	i	i	nt
COc1ccc(/C=N/NC(=O)CCCOc2ccc(Cl)cc2Cl)cc1	i	i	47	i	i	i
COc1ccc(S(=O)(=O)Cc2ccc(C(=O)N3CCN(c4ccc(Cl)cc4)CC3)o2)cc1	i	i	46	i	i	i
CCOC(=O)C1CCN(S(=O)(=O)c2ccc(OC)c(Cl)c2Cl)CC1	i	i	40	i	i	i
COc1ccc(NC(=O)c2sc3nc(N4CCOCC4)c4c(c3c2N)CC(C(C)C)OC4)c(OC)c1 (configuration not stated)	i	i	43	i	i	i
O=C(C1CCC(Cn2c(=O)[nH]c3ccccc3c2=O)CC1)N1CCN(c2ccccc2)CC1 (configuration not stated)	i	i	i	i	i	nt
COc1ccccc1OCCCCN1CCCCC1	i	i	i	i	i	nt
Cc1ccc(C)c(NC(=O)CCN2C(=O)[C@@H]3Cc4ccccc4CN3C2=O)c1	i	i	i	i	i	nt
C#CCN(CC=C)C(=O)c1ccc2nc(C3CCCCC3)oc2c1	i	i	i	i	i	nt
O=C(c1cc2c(s1)CCCC2)N1CCN(S(=O)(=O)c2ccccc2C(F)(F)F)CC1	i	i	41.4	i	i	i
COc1cccc(CN2C(=O)[C@H]3Cc4c([nH]c5ccccc45)C(C)(C)N3C2=O)c1	i	i	45	i	i	i
CC[n+]1c(/C=C2/C=C(C)CC(C)(C)C2)sc2ccc(OC)cc21	i	i	i	i	i	nt
Cc1ccc(S(=O)(=O)/N=C2\C=C(Nc3cccc(C(=O)O)c3)C(=O)c3ccccc32)c(C)c1	i	i	44	i	i	i
COc1ccc(C(c2c(C)n(C)n(-c3ccccc3)c2=O)c2c(C)n(C)n(-c3ccccc3)c2=O)c(OC)c1OC	i	i	i	i	i	nt
O=C(NCC1CCCO1)c1ccc(N2C(=O)C3CCCCC3C2=O)cc1 (configuration not stated)	i	i	i	i	i	nt
Cc1c(NS(=O)(=O)c2cccc(C(=O)Nc3cccc(F)c3)c2)c(=O)n(-c2ccccc2)n1C	i	i	i	i	i	nt
CN1CCN(c2ccc(NC(=S)NC(=O)c3cccc4ccccc34)cc2)CC1	i	i	i	i	i	nt
CC1CCCC(NC(=O)CN2CCN(S(=O)(=O)c3cccs3)CC2)C1C (configuration not stated)	i	i	i	i	i	nt
CCOc1ccccc1N1CCN(C(=O)Nc2ccc(F)c(Cl)c2)CC1	i	i	48	i	i	40
SMILES	UPR XBP1 act	tim23-1 inh	tim10-1 inh	CHOP UPR activ	TIM10 inh	tim10-1 conf
O=c1c2c(n3cnnc3n1-c1ccccc1)-c1ccccc1CC21CCCC1	i	i	i	i	i	nt
CCc1noc(C)c1C(=O)N(CC(C)C)c1c(N)n(Cc2ccccc2)c(=O)[nH]c1=O	i	i	i	i	i	nt
CCc1ccccc1Oc1coc2cc(O)ccc2c1=O	i	i	i	i	i	nt
c1ccn2cc(C34CC5CC(CC(C5)C3)C4)nc2c1	i	i	53.1	i	i	39.5
Clc1ccc2c(c1)c1ccccc1n2CN1CCOCC1	i	i	53.9	i	i	i
O=S(=O)(c1ccccc1)N1CCN(C(=S)Nc2ccccc2)CC1	i	i	i	i	i	nt
CCCCCc1nc2c(c(=O)c3ccccc3n2C)c(=O)n1Cc1ccc(OC)cc1	i	i	i	i	i	nt
CCOC(=O)c1csc(NC(=O)CSc2nnnn2-c2ccc(OC)cc2)n1	i	i	i	i	i	nt
CC(=O)c1ccc(OCc2cc(C(=O)N3CCC(c4ccncc4)CC3)no2)cc1	i	i	44.3	i	i	i
